Experiments:
[1] = target: T1, 5-hydroxytryptamine receptor 1A (Rattus norvegicus, UniProt P19327); assay: Displacement of […] membrane 5-hydroxytryptamine 1A receptor
T1 sequence (P19327 whole entry): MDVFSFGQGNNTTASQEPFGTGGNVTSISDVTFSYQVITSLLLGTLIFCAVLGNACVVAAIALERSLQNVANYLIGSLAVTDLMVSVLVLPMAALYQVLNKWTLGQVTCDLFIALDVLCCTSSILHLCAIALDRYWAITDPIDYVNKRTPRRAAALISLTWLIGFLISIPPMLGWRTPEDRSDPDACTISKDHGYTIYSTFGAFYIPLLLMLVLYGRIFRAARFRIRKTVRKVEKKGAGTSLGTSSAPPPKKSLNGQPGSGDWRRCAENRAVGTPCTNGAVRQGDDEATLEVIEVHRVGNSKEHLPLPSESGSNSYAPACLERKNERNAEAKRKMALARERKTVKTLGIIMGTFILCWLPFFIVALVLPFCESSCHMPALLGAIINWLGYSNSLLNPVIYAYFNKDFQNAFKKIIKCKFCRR
In short: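 Radioligand displacement on rat brain membranes, run by an external laboratory. [3H]prazosin and [3H]ketanserin were used with cortex, and [3H]-8-OH-DPAT with hippocampus.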

[2] = Binding affinity ratio towards sigma receptor compared to the 5-hydroxytryptamine 1A receptor
[3] = target: D(2) dopamine receptor (Rattus norvegicus, UniProt P61169); assay: Displacement of [3H]- raclopride from rat striatum Dopamine receptor D2
[4] = target: T2, Muscarinic acetylcholine receptor M1 (Rattus norvegicus, UniProt P08482); assay: In vitro binding affinity towards Muscarinic acetylcholine receptor M1 by displacing [3H]- telenzepine from rat brain membrane
T2 sequence (P08482 whole entry): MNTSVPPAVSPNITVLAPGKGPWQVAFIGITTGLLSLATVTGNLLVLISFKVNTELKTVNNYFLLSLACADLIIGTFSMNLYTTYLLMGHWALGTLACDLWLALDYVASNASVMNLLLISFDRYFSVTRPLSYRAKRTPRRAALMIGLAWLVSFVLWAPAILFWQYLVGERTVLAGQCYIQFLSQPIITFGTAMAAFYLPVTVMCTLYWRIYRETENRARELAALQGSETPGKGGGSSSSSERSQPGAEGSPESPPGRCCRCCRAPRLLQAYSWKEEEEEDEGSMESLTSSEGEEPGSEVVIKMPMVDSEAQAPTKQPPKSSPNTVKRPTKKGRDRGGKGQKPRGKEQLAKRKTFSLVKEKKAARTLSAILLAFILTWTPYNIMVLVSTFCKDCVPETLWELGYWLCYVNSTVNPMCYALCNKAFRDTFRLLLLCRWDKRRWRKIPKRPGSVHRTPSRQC

[5] = target: T3, Sigma non-opioid intracellular receptor 1 (Homo sapiens, UniProt Q99720); assay: In vitro binding affinity for Sigma opioid receptor by displacement of [3H]DTG
[6] = target: Histamine H1 receptor (Rattus norvegicus, UniProt P31390); assay: Displacement of [3H]- pyrilamine from rat brain membrane Histamine H1 receptor
[7] = target: Sigma 2 receptor; assay: In vitro binding affinity towards Sigma opioid receptor type 2 by using [3H]- DTG in the presence of 1 uM (+)- pentazocine
[8] = target: T3, Sigma non-opioid intracellular receptor 1; assay: In vitro binding affinity towards Sigma opioid receptor type 1 by using [3H]- (+)-pentazocine as radioligand
[9] = target: T3, Sigma non-opioid intracellular receptor 1; assay: Binding affinity ratio between Sigma opioid receptor type 1 and Sigma opioid receptor type 2
In short: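 Selectivity ratio of σ1 to σ2 affinity, determined only for compounds with high affinity at sigma sites. σ1 affinity was measured with (+)-pentazocine and σ2 affinity with DTG as radioligands.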

[10] = species on record: Rattus norvegicus; assay: In vitro binding affinity ratio between Sigma opioid receptor and 5-hydroxytryptamine 1A receptor
[11] = target: T2, Muscarinic acetylcholine receptor M1; assay: In vitro binding affinity towards Muscarinic acetylcholine receptor M1 by displacing [3H]- telenzepine from rat brain membrane

Chain of Histamine H1 receptor (P31390 whole entry): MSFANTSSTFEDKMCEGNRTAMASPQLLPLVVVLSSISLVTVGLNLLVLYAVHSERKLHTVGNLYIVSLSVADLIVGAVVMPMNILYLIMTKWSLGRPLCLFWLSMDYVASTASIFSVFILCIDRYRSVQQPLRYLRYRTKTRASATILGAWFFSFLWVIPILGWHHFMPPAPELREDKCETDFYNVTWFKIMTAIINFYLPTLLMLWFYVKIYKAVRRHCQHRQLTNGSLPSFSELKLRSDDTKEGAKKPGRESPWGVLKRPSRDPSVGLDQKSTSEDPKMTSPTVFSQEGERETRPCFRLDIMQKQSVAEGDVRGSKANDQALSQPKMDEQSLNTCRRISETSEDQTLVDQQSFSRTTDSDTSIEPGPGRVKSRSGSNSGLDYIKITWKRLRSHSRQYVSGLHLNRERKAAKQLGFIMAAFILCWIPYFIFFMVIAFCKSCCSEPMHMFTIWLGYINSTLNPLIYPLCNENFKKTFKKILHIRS
Chain of D(2) dopamine receptor (P61169 whole entry): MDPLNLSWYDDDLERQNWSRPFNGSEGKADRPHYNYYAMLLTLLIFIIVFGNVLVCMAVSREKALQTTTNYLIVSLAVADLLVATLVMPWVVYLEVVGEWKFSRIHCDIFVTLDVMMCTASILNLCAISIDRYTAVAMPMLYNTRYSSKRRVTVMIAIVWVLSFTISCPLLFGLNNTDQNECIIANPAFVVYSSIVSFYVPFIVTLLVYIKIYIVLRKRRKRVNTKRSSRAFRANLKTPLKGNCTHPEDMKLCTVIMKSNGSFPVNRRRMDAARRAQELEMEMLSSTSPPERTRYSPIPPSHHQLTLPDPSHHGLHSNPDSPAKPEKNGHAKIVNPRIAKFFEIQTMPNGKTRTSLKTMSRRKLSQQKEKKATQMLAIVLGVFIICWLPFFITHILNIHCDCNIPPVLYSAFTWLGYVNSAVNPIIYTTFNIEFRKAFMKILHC
T3 sequence (Q99720 whole entry): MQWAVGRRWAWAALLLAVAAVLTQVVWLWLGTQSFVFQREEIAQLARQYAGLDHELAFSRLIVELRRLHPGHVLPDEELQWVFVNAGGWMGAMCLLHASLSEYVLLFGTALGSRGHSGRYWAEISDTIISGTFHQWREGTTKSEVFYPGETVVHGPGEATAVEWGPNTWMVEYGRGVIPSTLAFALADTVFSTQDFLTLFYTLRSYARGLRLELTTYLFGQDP

Row | Ki [1] [nM] | Ratio [2] | Ki [3] [nM] | Ki [4] [nM] | Ki [5] [nM] | Ki [6] [nM] | Ki [7] [nM] | Ki [8] [nM] | Ratio [9] | Ratio [10] | Ki [11] [nM] | SMILES
1 | > 10000 | < 0.2 | > 10000 | > 10000 | 2000 | 20000 | – | – | – | – | – | C[C@@H]1CN(CCc2ccc3c(c2)sc(=O)n3C)C[C@H](C)N1
2 | 40 | – | 10000 | 10000 | 2 | < 100 | 2 | 37.2 | – | – | – | Cn1c(=O)sc2cc(CCCCN3CCN(Cc4ccccc4)CC3)ccc21
3 | 300 | – | 100 | 500 | 2 | 9 | – | 139 | 70 | 0.006 | – | Cn1c(=O)sc2cc(CCCCN3CCN(Cc4ccc(Cl)c(Cl)c4)CC3)ccc21
4 | 30 | 0.17 | 100 | – | 5 | 9 | – | – | – | – | 200 | Cn1c(=O)sc2cc(CCCCN3CCC(Cc4ccccc4)CC3)ccc21
5 | 30 | 0.17 | 200 | 1000 | 5 | 40 | – | – | – | – | – | Cn1c(=O)sc2cc(CCN3CCN(Cc4ccc(Cl)c(Cl)c4)CC3)ccc21

Further lines, the molecule ahead of its results:

Row | SMILES | Ki [1] [nM] | Ratio [2] | Ki [3] [nM] | Ki [4] [nM] | Ki [5] [nM] | Ki [6] [nM] | Ki [7] [nM] | Ki [8] [nM] | Ratio [9] | Ratio [10] | Ki [11] [nM]
6 | Cn1c(=O)sc2cc(CCCCN3CCN(Cc4ccc(Cl)cc4Cl)CC3)ccc21 | 200 | 0.04 | 100 | < 10000 | 9 | < 100 | – | – | – | – | –
7 | Cn1c(=O)sc2cc(CCN3CCN(Cc4ccccc4)CC3)ccc21 | 30 | 0.1 | > 10000 | 500 | 3 | 7 | – | – | – | – | –
8 | C[C@@H]1CN(CCCCc2ccc3c(c2)sc(=O)n3C)C[C@H](C)N1 | > 100000 | < 0.001 | > 100000 | > 100000 | 100 | > 100000 | – | – | – | – | –
9 | Cn1c(=O)sc2cc(CCCCN3CCC(c4ccccc4)CC3)ccc21 | 10 | 0.3 | 30 | – | 3 | 6000 | – | – | – | – | –
10 | Cn1c(=O)sc2cc(CCN3CCN(Cc4ccc(Cl)cc4Cl)CC3)ccc21 | 100 | 0.08 | 100 | – | 8 | 10 | – | – | – | – | –
11 | Cn1c(=O)sc2cc(CCN3CCC(Cc4ccccc4)CC3)ccc21 | 4 | 1.25 | > 100 | 100 | 5 | 3 | – | – | – | – | –
12 | Cn1c(=O)sc2cc(CCN3CCC(c4ccccc4)CC3)ccc21 | 4 | – | 1000 | 1000 | 2 | 20 | – | 20 | 10 | 0.5 | –

Source: ChEMBL document CHEMBL1135280, “Synthesis and pharmacological evaluation of 6-piperidino- and 6-piperazinoalkyl-2(3H)-benzothiazolones as mixed sigma/5-HT(1A) ligands” (Bioorg Med Chem Lett, 2002)
